The target in assay [1] is T1, human platelet 12-lipoxygenase (12-hLO) (Homo sapiens, UniProt P18054).
T1 sequence (P18054 1-663): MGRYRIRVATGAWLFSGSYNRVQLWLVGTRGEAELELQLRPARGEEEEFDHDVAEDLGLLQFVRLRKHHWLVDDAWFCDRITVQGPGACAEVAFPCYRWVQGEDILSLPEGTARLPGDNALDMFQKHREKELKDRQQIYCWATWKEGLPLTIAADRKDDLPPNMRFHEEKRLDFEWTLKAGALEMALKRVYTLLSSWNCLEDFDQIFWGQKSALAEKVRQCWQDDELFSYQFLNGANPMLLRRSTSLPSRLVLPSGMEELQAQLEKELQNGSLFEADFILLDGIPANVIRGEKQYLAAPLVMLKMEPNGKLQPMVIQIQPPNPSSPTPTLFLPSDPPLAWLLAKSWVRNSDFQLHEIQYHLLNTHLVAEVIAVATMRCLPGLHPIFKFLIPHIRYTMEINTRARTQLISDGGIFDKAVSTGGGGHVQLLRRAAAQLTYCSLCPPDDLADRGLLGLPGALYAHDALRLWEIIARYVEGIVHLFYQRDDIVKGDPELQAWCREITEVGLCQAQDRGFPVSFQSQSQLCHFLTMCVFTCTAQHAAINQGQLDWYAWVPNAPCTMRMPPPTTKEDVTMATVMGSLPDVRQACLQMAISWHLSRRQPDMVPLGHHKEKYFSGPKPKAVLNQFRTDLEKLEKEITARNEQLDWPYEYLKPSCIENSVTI
In words: Kinetic inhibition assay of 12-hLO. Type of assay: biochemical.

For assay [2], the target named is T2, soybean lipoxygenase-1 (sLO-1) (Glycine max, UniProt P08170).
T2 sequence (P08170 1-839): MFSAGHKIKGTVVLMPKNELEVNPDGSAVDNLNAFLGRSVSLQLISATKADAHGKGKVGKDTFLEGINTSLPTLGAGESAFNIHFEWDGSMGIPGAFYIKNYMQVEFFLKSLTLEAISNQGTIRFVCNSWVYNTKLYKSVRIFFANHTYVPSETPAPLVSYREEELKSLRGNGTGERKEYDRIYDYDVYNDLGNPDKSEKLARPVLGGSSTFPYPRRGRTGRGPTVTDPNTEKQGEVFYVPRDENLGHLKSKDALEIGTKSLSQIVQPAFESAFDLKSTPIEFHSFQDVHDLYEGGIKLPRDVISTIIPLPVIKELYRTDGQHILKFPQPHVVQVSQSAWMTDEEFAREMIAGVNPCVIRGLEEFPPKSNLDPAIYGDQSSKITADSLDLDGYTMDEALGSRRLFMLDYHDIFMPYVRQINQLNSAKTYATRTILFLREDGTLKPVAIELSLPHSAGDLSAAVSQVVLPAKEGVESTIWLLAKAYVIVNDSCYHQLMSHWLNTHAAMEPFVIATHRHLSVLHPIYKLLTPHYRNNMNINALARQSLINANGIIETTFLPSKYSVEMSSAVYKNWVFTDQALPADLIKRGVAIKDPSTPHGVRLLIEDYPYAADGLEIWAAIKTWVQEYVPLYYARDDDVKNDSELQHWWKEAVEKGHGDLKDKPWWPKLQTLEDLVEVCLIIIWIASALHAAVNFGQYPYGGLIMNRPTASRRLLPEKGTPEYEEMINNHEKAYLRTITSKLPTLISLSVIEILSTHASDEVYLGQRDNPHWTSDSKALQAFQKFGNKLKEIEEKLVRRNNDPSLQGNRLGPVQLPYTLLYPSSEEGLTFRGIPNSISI
Put plainly: Kinetic inhibition assay of sLO-1. Type of assay: biochemical.

The target in assay [3] is T3, human reticulocyte 15-lipoxygenase-1 (15-hLO-1) (Homo sapiens, UniProt P16050).
T3 sequence (P16050 1-662): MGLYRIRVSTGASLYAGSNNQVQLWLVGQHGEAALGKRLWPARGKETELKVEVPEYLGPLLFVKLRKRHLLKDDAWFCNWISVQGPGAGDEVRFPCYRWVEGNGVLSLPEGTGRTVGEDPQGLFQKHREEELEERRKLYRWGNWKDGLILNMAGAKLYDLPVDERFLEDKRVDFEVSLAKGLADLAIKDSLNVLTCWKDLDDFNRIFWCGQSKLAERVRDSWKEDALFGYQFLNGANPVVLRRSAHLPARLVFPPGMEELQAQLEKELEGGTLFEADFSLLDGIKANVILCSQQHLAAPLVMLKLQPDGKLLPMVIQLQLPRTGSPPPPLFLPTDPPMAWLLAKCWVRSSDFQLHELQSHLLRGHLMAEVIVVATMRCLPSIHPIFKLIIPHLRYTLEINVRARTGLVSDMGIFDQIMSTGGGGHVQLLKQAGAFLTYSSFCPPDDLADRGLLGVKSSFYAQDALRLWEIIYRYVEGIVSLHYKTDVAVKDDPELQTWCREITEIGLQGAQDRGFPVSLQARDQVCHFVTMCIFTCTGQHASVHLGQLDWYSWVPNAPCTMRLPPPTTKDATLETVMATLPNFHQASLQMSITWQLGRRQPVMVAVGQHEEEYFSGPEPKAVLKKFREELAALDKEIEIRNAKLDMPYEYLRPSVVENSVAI
Put plainly: Kinetic inhibition assay of 15-hLO-1. Format: biochemical. The following applies: for Ki: Kis; for Ki / Kii: noncompetitive.

Another assay addresses T4, 15-hLO-1 (Homo sapiens, UniProt P16050).
T4 sequence (P16050 1-662): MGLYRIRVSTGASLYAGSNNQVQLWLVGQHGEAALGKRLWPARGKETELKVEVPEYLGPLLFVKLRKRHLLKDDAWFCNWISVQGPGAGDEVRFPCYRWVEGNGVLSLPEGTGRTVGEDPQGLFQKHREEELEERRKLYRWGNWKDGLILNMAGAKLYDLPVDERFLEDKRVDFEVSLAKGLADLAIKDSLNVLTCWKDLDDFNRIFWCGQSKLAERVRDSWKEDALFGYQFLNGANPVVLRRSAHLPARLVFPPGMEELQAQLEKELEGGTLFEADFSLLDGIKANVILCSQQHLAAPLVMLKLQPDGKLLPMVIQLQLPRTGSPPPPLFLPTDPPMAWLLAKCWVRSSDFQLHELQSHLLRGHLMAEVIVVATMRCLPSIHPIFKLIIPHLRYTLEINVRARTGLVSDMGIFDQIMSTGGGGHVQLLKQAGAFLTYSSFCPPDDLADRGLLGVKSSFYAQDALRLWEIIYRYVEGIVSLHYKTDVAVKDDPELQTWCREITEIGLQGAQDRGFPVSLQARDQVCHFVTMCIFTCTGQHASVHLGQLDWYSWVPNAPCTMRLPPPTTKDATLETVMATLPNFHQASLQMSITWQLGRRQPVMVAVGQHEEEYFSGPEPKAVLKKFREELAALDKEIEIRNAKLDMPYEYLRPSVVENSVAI
In words: HPLC analysis of product distribution, 15-hLO-1. Type of assay: biochemical. The following applies: AA 15 µM, inhibitor at 5 × Ki, HEPES pH 7.5; error in parentheses. The gist of the method:
(§1)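 Reaction was followed at 235 nm and products isolated after 15 min. Products were resolved by isocratic reverse-phase HPLC (55% A/45% B) against authentic HETE standards, with 8- and 12-HETE coeluting.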

Assay [4] deals with T5, sLO-1 (Glycine max, UniProt P08170).
T5 sequence (P08170 1-839): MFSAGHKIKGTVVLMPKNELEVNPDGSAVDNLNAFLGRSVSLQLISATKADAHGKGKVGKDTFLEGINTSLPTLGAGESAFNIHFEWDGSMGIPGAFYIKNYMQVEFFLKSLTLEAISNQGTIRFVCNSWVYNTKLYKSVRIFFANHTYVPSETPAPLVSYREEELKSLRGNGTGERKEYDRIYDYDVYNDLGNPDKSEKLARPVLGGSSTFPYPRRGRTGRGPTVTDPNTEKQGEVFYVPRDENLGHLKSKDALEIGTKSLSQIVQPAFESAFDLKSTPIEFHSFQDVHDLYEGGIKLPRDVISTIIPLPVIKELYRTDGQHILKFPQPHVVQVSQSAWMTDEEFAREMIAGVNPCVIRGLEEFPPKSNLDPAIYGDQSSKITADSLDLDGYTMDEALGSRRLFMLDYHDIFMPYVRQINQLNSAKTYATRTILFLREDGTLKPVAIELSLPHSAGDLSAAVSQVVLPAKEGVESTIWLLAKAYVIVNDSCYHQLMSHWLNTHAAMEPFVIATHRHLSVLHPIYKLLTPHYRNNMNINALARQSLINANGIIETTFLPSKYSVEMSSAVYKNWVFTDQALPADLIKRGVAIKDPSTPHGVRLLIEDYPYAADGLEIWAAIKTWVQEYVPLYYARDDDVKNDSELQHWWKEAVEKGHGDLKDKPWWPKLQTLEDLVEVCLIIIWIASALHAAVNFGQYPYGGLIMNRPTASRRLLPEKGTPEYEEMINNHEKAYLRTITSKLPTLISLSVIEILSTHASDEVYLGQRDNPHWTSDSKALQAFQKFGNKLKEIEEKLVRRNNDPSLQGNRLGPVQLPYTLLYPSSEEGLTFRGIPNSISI
Put plainly: Incubation of thiaLAs with sLO-1 as possible substrates. Type of assay: biochemical, soybean. The following applies: over the course of one hour.

Assay [5] concerns the target T5, sLO-1. In words: Consumption of the inhibitor under turnover conditions with 13-HPODE. Format: biochemical, soybean. The following applies: enzyme, AA and 13-HPODE, 1 hour, HPLC.
The target in assay [6] is T5, sLO-1. Put plainly: HPLC analysis of product regioselectivity, sLO-1. Conditions: exclusive product 13-HPODE, no 9-HPODE, with and without inhibitor. Format: biochemical, soybean.
A further assay concerns the target T6, 12-hLO (Homo sapiens, UniProt P18054).
T6 sequence (P18054 1-663): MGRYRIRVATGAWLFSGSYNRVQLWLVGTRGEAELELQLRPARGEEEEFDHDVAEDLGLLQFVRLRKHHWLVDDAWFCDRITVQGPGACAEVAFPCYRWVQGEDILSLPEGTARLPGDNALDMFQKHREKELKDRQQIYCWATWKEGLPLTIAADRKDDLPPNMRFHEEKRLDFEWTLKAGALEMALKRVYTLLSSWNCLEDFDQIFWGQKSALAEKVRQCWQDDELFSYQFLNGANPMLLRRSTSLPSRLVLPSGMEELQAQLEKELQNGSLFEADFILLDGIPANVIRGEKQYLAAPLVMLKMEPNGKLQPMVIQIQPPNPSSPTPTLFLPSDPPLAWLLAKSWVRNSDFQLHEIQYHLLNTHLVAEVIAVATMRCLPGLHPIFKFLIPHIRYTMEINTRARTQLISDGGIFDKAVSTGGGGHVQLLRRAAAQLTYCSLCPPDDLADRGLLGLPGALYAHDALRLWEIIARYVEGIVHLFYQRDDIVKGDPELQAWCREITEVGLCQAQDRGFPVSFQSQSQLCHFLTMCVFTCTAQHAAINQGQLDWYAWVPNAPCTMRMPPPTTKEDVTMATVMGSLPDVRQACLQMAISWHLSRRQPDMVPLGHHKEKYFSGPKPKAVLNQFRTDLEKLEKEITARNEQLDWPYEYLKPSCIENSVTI
Put plainly: HPLC analysis of product distribution, 12-hLO. Type of assay: biochemical. The following applies: AA 15 µM, inhibitor at 5 × Ki, HEPES pH 7.5; error in parentheses. Put shortly: as §1

Setting [7] is: Ki (competitive inhibition), substrate linoleic acid, pH 10.0.
The mark [8] stands for this setting: substrate linoleic acid, pH 10.0.
The mark [9] stands for this setting: substrate LA, pH 7.5, 13-HPODE activator.

Several values for one entry are separate records, joined by “and”; a condition that tells them apart may be missing. Equal values may be shown once.

The term Ki denotes a dissociation constant, usually derived from enzyme kinetics or from competition with a known ligand. Regarding `CCCCC/C=C\S/C=C\CCCCCCCC(=O)O` [Compound 11-thiaLA, 11-Thialinoleic acid], the Ki is 2.5 µM in assay [1]; 22 µM in assay [2] (setting [7]); 45.6 ± 11.1 µM in assay [2] (Kis, substrate arachidonic acid, pH 7.5, 13-HPODE activator, noncompetitive); 48.5 µM and 48 µM in assay [2] (Kis, substrate arachidonic acid, pH 10.0, 13-HPODE activator, noncompetitive); 11.4 µM in assay [3] (substrate AA, 13-HPODE activator); 20.1 µM in assay [3] (setting [9]). In addition, the Mode of inhibition result in assay [1] (AA as substrate) was “competitive inhibitor”; in assay [2] (substrate AA, pH 10.0 and pH 7.5, 13-HPODE activator), “noncompetitive inhibition”; in assay [2] (setting [8]) it was “competitive inhibition”; in assay [3] (AA as substrate), “noncompetitive inhibitor”; in assay [3] (with respect to LA), “noncompetitive inhibitor”. Further, in assay [1] (compared with Ki for oxidation of LA by sLO-1), the “Ki for 12-hLO smaller than for sLO-1 (LA)” value was “approximately 10 fold”. Besides, the “Mode of inhibition in the presence of activator” value in assay [1] (oxidation of AA, 13-HPODE (16 µM) present) is “competitive inhibition”; in assay [2] (oxidation of LA, 13-HPODE present), “competitive inhibition”. The Kii in assay [2] (substrate arachidonic acid, pH 7.5, 13-HPODE activator, noncompetitive) is on record as 38.2 ± 5.4 µM; in assay [2] (substrate arachidonic acid, pH 10.0, 13-HPODE activator, noncompetitive), 36.0 ± 4.0 µM; in assay [3] (substrate AA, 13-HPODE activator, listed as 11-ThiaLA), 18.1 ± 2.0 µM; in assay [3] (substrate AA, 13-HPODE activator, listed as 11-Thialinoleic acid), 18.1 µM; in assay [3] (setting [9]) it was 20.0 ± 1.4 µM. Moreover, the “8-/12-HETE (%)” value is on record as 16 (3) % on 15-hLO-1 and 93 (1) % on 12-hLO. Besides, the “11-HETE (%)” value at 15-hLO-1 was 5 (1) %; on 12-hLO it was 2 (1) %. The “15-HETE (%)” value on 15-hLO-1 was 79 (3) %; on 12-hLO it was 5 (1) %. In addition, the “Activity as substrate on incubation with sLO-1” value at sLO-1 [4] is listed as “did not result in any appreciable activity”. At sLO-1 [5], the “Conversion of the inhibitor under turnover conditions” value is given as “no discernable conversion”. On sLO-1 [6], the “Effect on product regioselectivity of sLO-1” value is reported as “did not affect the product regioselectivity”.

Turning to `CCCCS/C=C\C/C=C\CCCCCCCC(=O)O` [Compound 14-thiaLA, 14-Thialinoleic acid], the “Substrate or inhibitor behaviour with 12-hLO” value in assay [1] (AA as substrate) is reported as “neither a substrate nor an inhibitor”. This molecule also gave a Ki in assay [2] (setting [7]) of 35 µM. Further, in assay [2] (setting [8]), the Mode of inhibition result was “competitive inhibition”. In addition, on sLO-1 [4], the “Activity as substrate on incubation with sLO-1” value is “did not result in any appreciable activity”. In addition, at sLO-1 [5], the “Conversion of the inhibitor under turnover conditions” value is given as “oxidized to a small extent”.

Values taken from paper PMC2883171 (Organic & biomolecular chemistry, 2008).
